Source: ChEMBL document CHEMBL1139469, “Synthesis and 3D QSAR of new pyrazolo[3,4-b]pyridines: potent and selective inhibitors of A1 adenosine receptors” (J Med Chem, 2005)
pKi: −log10 of the molar value.

Columns and labels:
[1] = molecular target: Adenosine receptor A1 (Bos taurus) (UniProt P28190); assay: Displacement of [3H]DPCPX from bovine adenosine A1 receptor in bovine cortical membranes
Adenosine receptor A1 = molecular target: T1, Adenosine receptor A1 (Bos taurus, UniProt P28190); assay: Displacement of [3H]DPCPX from adenosine A1 receptor in bovine cerebral cortical membranes; format: cell membranes
T1 sequence (P28190 whole entry): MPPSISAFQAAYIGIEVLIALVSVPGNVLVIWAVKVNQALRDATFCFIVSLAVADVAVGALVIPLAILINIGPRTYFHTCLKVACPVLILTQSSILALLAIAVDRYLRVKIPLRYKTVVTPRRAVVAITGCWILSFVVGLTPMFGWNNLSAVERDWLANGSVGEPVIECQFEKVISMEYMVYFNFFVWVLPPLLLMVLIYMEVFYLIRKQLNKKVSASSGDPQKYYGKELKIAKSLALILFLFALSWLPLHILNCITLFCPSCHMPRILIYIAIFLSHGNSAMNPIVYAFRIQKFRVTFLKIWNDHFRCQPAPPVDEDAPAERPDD
In short: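 [3H]DPCPX was displaced from A1 sites in bovine cortical membranes. Compounds were taken up in DMSO and diluted in assay buffer, with DMSO at 2% or less final. Ki used at least six concentrations across 3 orders of magnitude and was the mean ± SEM of three independent assays in triplicate.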

[2] = tested on: Adenosine receptor A2a (Bos taurus); assay: Displacement of [3HCGS21680 from adenosine A2A receptor in bovine striatal membranes at 10 uM
[3] = molecular target: T2, Adenosine receptor A3 (Homo sapiens) (UniProt P0DMS8); assay: Displacement of [125I]AB-MECA from human adenosine A3 receptor expressed in CHO cells at 10 uM
T2 sequence (whole entry): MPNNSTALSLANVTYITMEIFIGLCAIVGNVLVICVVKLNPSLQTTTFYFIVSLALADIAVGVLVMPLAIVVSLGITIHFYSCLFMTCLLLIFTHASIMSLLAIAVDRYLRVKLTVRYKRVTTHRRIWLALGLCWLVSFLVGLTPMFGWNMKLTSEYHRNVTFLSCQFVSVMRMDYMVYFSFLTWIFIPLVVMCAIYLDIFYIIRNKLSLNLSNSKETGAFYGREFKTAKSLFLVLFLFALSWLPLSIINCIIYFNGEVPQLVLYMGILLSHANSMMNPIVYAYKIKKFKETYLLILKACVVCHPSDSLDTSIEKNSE

| SMILES | pKi [1] | pKi (Adenosine receptor A1) | inhibition [2] | inhibition [3] |
| --- | --- | --- | --- | --- |
| CC(C)OC(=O)c1cnc2c(cnn2CC(Cl)c2ccccc2)c1NCc1ccccc1 (centres undefined) | 6.20 | 6.25 | – | – |
| O=c1n(-c2ccccc2)nc2c(NC3CCCCC3)nc3ccccc3n12 | 8.80 | – | – | – |
| Cc1ccc2c(O)cc(-c3ccccc3)nc2n1 | 8.30 | – | – | – |
| CCCCOC(=O)c1cnc2c(cnn2CC(Cl)c2ccccc2)c1N1CCCC1 (centres undefined) | 5.70 | 5.72 | 45% | – |
| Oc1ccc(-c2nnc3nc4ccccc4n3c2O)cc1O | 6.30 | – | – | – |
| CCOC(=O)c1cnc2c(cnn2CC(Cl)c2ccccc2)c1NC1CC1 (centres undefined) | 6.90 | – | – | – |
| CCCCOC(=O)c1cnc2c(cnn2CC(Cl)c2ccccc2)c1NCCC (centres undefined) | 6.00 | 6.02 | 20% | – |
| CCCOC(=O)c1cnc2c(cnn2CC(Cl)c2ccccc2)c1N1CCCC1 (centres undefined) | 5.50 | 5.53 | – | – |
| Cc1ccc2c(NN)cc(-c3ccccc3)nc2n1 | 7.00 | – | – | – |
| Nc1nc2ccccc2n2c(=O)n(-c3ccccc3)nc12 | 8.00 | – | – | – |
| COc1cc(-c2ccccc2)nc2c1ccc(=O)n2C | 5.90 | – | – | – |
| CC(C)OC(=O)c1cnc2c(cnn2CC(Cl)c2ccccc2)c1NCCc1ccccc1Cl (centres undefined) | 7.40 | 7.36 | 13% | – |
| CCOc1cc(-c2ccccc2)nc2nc(Br)ccc12 | 7.30 | – | – | – |
| Cc1ccc2c(Cl)cc(-c3ccccc3)nc2n1 | 6.00 | – | – | – |
| CCCc1cc(O)c2ccc(N)nc2n1 | 6.70 | – | – | – |
| Cc1ccc(CCNc2c(C(=O)OC(C)C)cnc3c2cnn3CC(Cl)c2ccccc2)cc1 (centres undefined) | 7.30 | 7.32 | 26% | – |
| O=c1n(-c2ccccc2)nc2c(NC3CCCC3)nc3ccccc3n12 | 9.40 | – | – | – |
| COc1ccc2c(O)cc(-c3ccccc3)nc2n1 | 8.80 | – | – | – |
| CCCNc1c(C(=O)OC(C)CC)cnc2c1cnn2CC(Cl)c1ccccc1 (centres undefined) | 7.30 | 7.29 | 40% | – |
| CC(=O)Nc1ccc2c(O)cc(-c3ccccc3)nc2n1 | 6.50 | – | – | – |
| CCOC(=O)c1cnc2c(cnn2CC(Cl)c2ccccc2)c1NCCc1ccccc1 (centres undefined) | 7.30 | – | – | – |
| Oc1cc(-c2ccccc2)nc2nc(NC3CCCCC3)ccc12 | 7.10 | – | – | – |
| CCOc1ccc2c(O)cc(-c3ccccc3)nc2n1 | 8.30 | – | – | – |
| COc1ccc(-n2nc3c(N)nc4ccccc4n3c2=O)cc1 | 6.50 | – | – | – |

| SMILES | pKi [1] | pKi (Adenosine receptor A1) | inhibition [2] | inhibition [3] |
| --- | --- | --- | --- | --- |
| Oc1c(-c2ccco2)nnc2nc3ccccc3n12 | 6.60 | – | – | – |
| COC(=O)c1cnc2c(cnn2CC(Cl)c2ccccc2)c1NCc1ccccc1 (centres undefined) | 6.90 | 6.85 | – | – |
| CC(C)OC(=O)c1cnc2c(cnn2CC(Cl)c2ccccc2)c1NCCc1cccc(Cl)c1 (centres undefined) | 7.00 | 7.00 | 14% | – |
| CCCNc1nc(SC)nc2c1cnn2CC(Cl)c1ccccc1 (centres undefined) | 6.00 | – | – | – |
| CC(C)OC(=O)c1cnc2c(cnn2CC(Cl)c2ccccc2)c1N1CCCC1 (centres undefined) | 6.00 | 5.97 | 30% | – |
| O=C(Nc1nc2ccccc2n2c(=O)n(-c3ccc(Cl)cc3)nc12)c1ccccc1 | 7.00 | – | – | – |
| O=c1c(-c2ccco2)nnc2n(Cc3ccccc3)c3ccccc3n12 | 6.00 | – | – | – |
| Cn1c(=O)ccc2c(O)cc(-c3ccccc3)nc21 | 5.30 | – | – | – |
| CCCOC(=O)c1cnc2c(cnn2CC(Cl)c2ccccc2)c1NCCc1ccccc1 (centres undefined) | 6.90 | 6.89 | – | – |
| CCOC(=O)c1cnc2c(cnn2CC(Cl)c2ccccc2)c1NCc1ccccc1 (centres undefined) | 6.90 | – | – | – |
| CCOC(=O)c1cnc2c(cnn2CC(Cl)c2ccccc2)c1N1CCOCC1 (centres undefined) | 6.30 | – | – | – |
| Cn1c2ccccc2n2c(=O)c(-c3cccs3)nnc12 | 7.10 | – | – | – |
| CCCCNc1nc(SC)nc2c1cnn2CC(Cl)c1ccccc1 (centres undefined) | 5.70 | – | – | – |
| CSc1nc(NC2CCCCC2)c2cnn(CC(Cl)c3ccccc3)c2n1 (centres undefined) | 5.20 | – | – | – |
| COc1cc(-c2ccccc2)nc2nc(C)ccc12 | 5.20 | – | – | – |
| O=C(Nc1ccccc1)Nc1nc2ccccc2n2c(=O)n(-c3ccc(Cl)cc3)nc12 | 7.30 | – | – | – |
| CCC(C)OC(=O)c1cnc2c(cnn2CC(Cl)c2ccccc2)c1NCCc1ccccc1 (centres undefined) | 7.20 | 7.21 | 46% | – |
| CCCOC(=O)c1cnc2c(cnn2CC(Cl)c2ccccc2)c1NCc1ccccc1 (centres undefined) | 5.90 | 5.86 | – | – |
| Cc1ccc2c(O)ccnc2n1 | 5.10 | – | – | – |
| Cc1ccc2c(NC3CCCCC3)cc(-c3ccccc3)nc2n1 | 7.50 | – | – | – |
| Cc1ccc(CCNc2c(C(=O)OCC3CC3)cnc3c2cnn3CC(Cl)c2ccccc2)cc1 (centres undefined) | 7.20 | 7.20 | 4% | – |
| CCC(C)OC(=O)c1cnc2c(cnn2CC(Cl)c2ccccc2)c1NC1CC1 (centres undefined) | 6.70 | 6.71 | 33% | – |
| Cc1nnc2nc3ccccc3n2c1O | 5.40 | – | – | – |
| CCOc1ccc2c(OCC)cc(-c3ccccc3)nc2n1 | 6.50 | – | – | – |

| SMILES | pKi [1] | pKi (Adenosine receptor A1) | inhibition [2] | inhibition [3] |
| --- | --- | --- | --- | --- |
| Oc1cc(-c2ccccc2)nc2ncccc12 | 7.80 | – | – | – |
| Cn1c2ccccc2n2c(=O)c(-c3ccco3)nnc12 | 6.10 | – | – | – |
| CCCNc1c(C(=O)OCC2CC2)cnc2c1cnn2CC(Cl)c1ccccc1 (centres undefined) | 7.00 | 6.96 | 23% | – |
| O=c1n(-c2ccc(Cl)cc2)nc2c(NC3CCCCC3)nc3ccccc3n12 | 7.10 | – | – | – |
| Cc1cccc(-n2nc3c(NC4CCCCC4)nc4ccccc4n3c2=O)c1 | 8.40 | – | – | – |
| Cc1cc(O)c2ccc(N)nc2n1 | 5.00 | – | – | – |
| Cc1ccc2c(N)cc(-c3ccccc3)nc2n1 | 7.80 | – | – | – |
| Cc1nnc2n(C)c3ccccc3n2c1=O | 5.00 | – | – | – |
| CCOC(=O)c1cnc2c(cnn2CC(Cl)c2ccccc2)c1NCCc1ccccc1Cl (centres undefined) | 7.10 | 7.12 | – | – |
| Oc1cc(-c2ccccc2)nc2nc(Oc3ccccc3)ccc12 | 7.60 | – | – | – |
| O=c1[nH]nc2c(NCCc3ccccc3)nc3ccccc3n12 | 8.30 | – | – | – |
| CCCc1cc(O)c2ccc(C)nc2n1 | 7.30 | – | – | – |
| O=c1c(-c2ccccc2)nnc2n(-c3ccccc3)c3ccccc3n12 | 7.70 | – | – | – |
| Cn1c2ccccc2n2c(=O)c(-c3ccccc3)nnc12 | 7.20 | – | – | – |
| Oc1cc(-c2ccccc2)nc2nc(Cl)ccc12 | 9.80 | – | – | – |
| O=C(OCC1CC1)c1cnc2c(cnn2CC(Cl)c2ccccc2)c1NCCc1ccccc1 (centres undefined) | 7.30 | 7.32 | 54% | – |
| COC(=O)c1cnc2c(cnn2CC(Cl)c2ccccc2)c1N1CCCC1 (centres undefined) | 5.40 | 5.37 | 0% | – |
| COc1ccc(-c2nnc3n(C)c4ccccc4n3c2=O)cc1 | 5.70 | – | – | – |
| COC(=O)c1cnc2c(cnn2CC(Cl)c2ccccc2)c1NC1CC1 (centres undefined) | 6.60 | 6.60 | – | – |
| Nc1nc2ccccc2n2c(=O)n(-c3cccc(F)c3)nc12 | 7.50 | – | – | – |
| Cc1ccc2c(O)cc(-c3ccc(F)cc3)nc2n1 | 8.30 | – | – | – |
| O=c1c(Cc2ccccc2)nnc2n(Cc3ccccc3)c3ccccc3n12 | 6.60 | – | – | – |
| CC(C)OC(=O)c1cnc2c(cnn2CC(Cl)c2ccccc2)c1N1CCOCC1 (centres undefined) | 5.70 | 5.74 | – | – |
| Cc1ccc2c(O)cc(-c3ccc(N)cc3)nc2n1 | 8.20 | – | – | – |

| SMILES | pKi [1] | pKi (Adenosine receptor A1) | inhibition [2] | inhibition [3] |
| --- | --- | --- | --- | --- |
| CCn1c(-c2ccccc2)cc(=O)c2ccc(C)nc21 | 6.30 | – | – | – |
| CCOC(=O)c1cnc2c(cnn2CC(Cl)c2ccccc2)c1NCCc1cccc(F)c1 (centres undefined) | 7.50 | 7.48 | 25% | – |
| Oc1ccc(-c2nnc3nc4ccccc4n3c2O)cc1 | 6.60 | – | – | – |
| Oc1cc(-c2ccccc2)nc2nc(Br)ccc12 | 9.10 | – | – | – |
| CCCNc1c(C(=O)OCC)cnc2c1cnn2CC(Cl)c1ccccc1 (centres undefined) | 7.00 | – | – | – |
| CSc1nc(NCCc2ccccc2)c2cnn(CC(Cl)c3ccccc3)c2n1 (centres undefined) | 5.00 | – | – | – |
| O=c1n(-c2cccc(F)c2)nc2c(NC3CCCCC3)nc3ccccc3n12 | 8.30 | – | – | – |
| CCCOC(=O)c1cnc2c(cnn2CC(Cl)c2ccccc2)c1N1CCOCC1 (centres undefined) | 5.70 | 5.67 | 31% | – |
| CCCOC(=O)c1cnc2c(cnn2CC(Cl)c2ccccc2)c1NC1CC1 (centres undefined) | – | – | – | 2% |
| O=c1n(-c2cccc(F)c2)nc2c(NC3CCCC3)nc3ccccc3n12 | 9.00 | – | – | – |
| CCOC(=O)c1cnc2c(cnn2CC(Cl)c2ccccc2)c1N1CCCC1 (centres undefined) | 7.00 | – | – | – |
| CC(C)OC(=O)c1cnc2c(cnn2CC(Cl)c2ccccc2)c1NCCc1ccc(Cl)cc1 (centres undefined) | 7.40 | 7.39 | 27% | – |
| Cn1c2ccccc2n2c(=O)c(-c3ccc(Cl)cc3)nnc12 | 5.00 | – | – | – |
| COc1ccc(-c2nnc3nc4ccccc4n3c2O)cc1OC | 5.70 | – | – | – |
| CN(C)c1ccc2c(O)cc(-c3ccccc3)nc2n1 | 9.20 | – | – | – |
| Oc1c(-c2ccccc2)nnc2nc3ccccc3n12 | 7.10 | – | – | – |
| O=c1[nH]nc2c(NCc3ccccc3)nc3ccccc3n12 | 7.30 | – | – | – |
| CCOC(=O)c1cnc2c(cnn2CC(Cl)c2ccccc2)c1NCCc1cccc(Cl)c1 (centres undefined) | 6.70 | 6.75 | – | – |
| Cc1cc(O)c2ccc(=O)[nH]c2n1 | 5.00 | – | – | – |
| Cc1cccc(-n2nc3c(N)nc4ccccc4n3c2=O)c1 | 7.70 | – | – | – |
| O=c1c(-c2ccco2)nnc2n(-c3ccccc3)c3ccccc3n12 | 6.50 | – | – | – |
